Compounds with a hit are over-represented: about 4.9% of the library has one in this group of screens.
APP 5'UTR act – activates APP 5'UTR luciferase reporter | actives 1% (n = 190,000) | activation, % at 2 µM | SH-SY5Y APP 5'UTR luciferase reporter, luminescence; zero percent = DMSO vehicle wells;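 active = activation above a set limit, based on mean plus 3 SD of controls, cut at about 140% in these data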
STAT3 inh – STAT3 signaling inhibition; inhibition, % at 5.5 µM; actives 0.89% (n = 190,000); AID 862; U3A cells, IL-6 STAT3-luciferase reporter, luminescence; host cell line lacks STAT1;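 active = inhibition above the mean inhibition across all screened compounds plus 3 SD, cut at about 44% in these data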
STAT1 blocker – STAT1 signaling inhibition. AID 920. actives 0.35% (n = 200,000). NIH 3T3 STAT1-luciferase reporter, IFN-gamma, luminescence. inhibition, % at 5.5 µM;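 active = inhibition above a set limit, the mean inhibition across all tested compounds plus 3 SD, cut at about 34% in these data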
STAT3 activator – activators of IL-6 induced STAT3 signaling. U3A cells, IL-6 STAT3-luciferase reporter, luminescence; 100% = signal with IL-6 EC80 alone. activation (% of control), % at 5.6 µM. actives 0.91% (n = 190,000);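 active = activation above the screen-wide mean of compound activation plus 3 SD, cut at about 130% in these data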
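Test system: Human STAT1-deficient U3A cells with stable STAT3-luciferase reporter | Also added: Interleukin-6, 33 ng/mL | Timing: Compound pre-incubation 1 h before IL-6, then 6 h stimulation at 37 °C | Technique: Luciferase reporter luminescence | Read-out: Percent of IL-6-only median luminescence | Benchmarks: IL-6-only wells as 100% reference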
NF-kB expr up – NF-kB expression increase, human neuronal cells; NF-kB reporter expression; stronger effect = higher value; fold change at 12.5 µM; AID 1239; actives 1.6% (n = 190,000); in the data active = fold change above about 3.3
STAT1 activator – STAT1 signaling activation. activation (% of control), % at 5.5 µM. AID 932. NIH 3T3 STAT1-luciferase reporter, IFN-gamma, luminescence; 100% = IFN-gamma alone, no compound. actives 2.6% (n = 200,000);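 active = activation above the screen-wide mean activation plus 3 SD, cut at about 130% in these data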
Numbers stand for hits; – = inactive; · = no result given.

SMILES	APP 5'UTR act	STAT3 inh	STAT1 blocker	STAT3 activator	NF-kB expr up	STAT1 activator
O=c1c2cc(-c3ccccc3)sc2ncn1-n1cccc1	–	–	–	–	–	129
CCn1ccc(C(=O)Nc2cccc(Cl)c2)n1	–	–	–	–	–	141.0
Cc1cnc(NC(=O)CCCSc2nc3ccccc3s2)s1	–	–	–	135.3	–	–
Cn1cccc1-c1cc(C(=O)N/N=C/c2cccc(O)c2)[nH]n1	–	–	–	–	–	–
CC(=O)c1c(C)[nH]c(C(=O)Nc2nc(-c3ccc(Cl)cc3)cs2)c1C	–	–	–	–	–	–
COc1cc(/C=C(\NC(C)=O)C(=O)Nc2cccc(O)c2)ccc1OC(C)=O	–	–	–	–	–	–
COc1ccc(N=Cc2[nH]c3ccccc3c2O)cc1	–	–	–	–	–	–
Cn1ccsc1=NC(=O)c1ccccc1F	–	–	–	–	–	–
Cc1ccc2nc(CSc3nc(C)cc(C)c3C#N)[nH]c2c1	205	–	–	–	–	–
COC(=O)/C(=C\Nc1ccccc1N)c1ncc(C(F)(F)F)cc1Cl	–	–	–	–	3.3	–
O=C(N/N=C/c1ccc(-c2ccccc2C(=O)O)o1)c1cccs1	–	–	–	–	–	–
CN1CCN(c2ccc(NC(=O)c3sc4ccccc4c3Cl)cc2)CC1	182.5	–	–	–	–	–
COc1ccccc1N=c1sc2ccccc2n1C	–	–	–	–	–	–
Cc1ccc(C2CC(C(F)(F)F)n3nc(C(=O)NCc4c(C)nn(C)c4C)c(Cl)c3N2)cc1 (configuration not stated)	–	59.6	58.7	–	–	–
S=C(Nc1ccccc1Cl)N1CCCCCC1	–	–	–	–	–	–
COC(=O)c1cc(-c2c(C)nn(-c3ccccc3)c2C)n[nH]1	–	–	–	–	5.9	–
O=C(COC(=O)c1cccc(S(=O)(=O)NCc2ccccc2)c1)NCC1CCCO1 (configuration not stated)	–	–	–	–	–	–
Cc1ccc2c(CSc3nncn3C)cc(=O)oc2c1C	–	–	–	–	–	–
C=CC(=O)NC(NC(=O)C=C)c1ccc(Br)cc1	–	–	–	–	3.33	–
COc1ccc2c(CC(=O)Nc3ncc(C)s3)coc2c1	–	–	–	–	–	141
CCc1cc2c(=O)n(-c3ccccc3)cnc2s1	·	–	–	–	–	–
CNC(=O)c1ccccc1NC(=O)c1c(O)c2c([nH]c1=O)CCCC2	–	–	–	–	–	–
O=C(COc1cccc2ccccc12)N/N=C/c1ccccc1OCc1ccc(C(=O)O)cc1	–	–	–	–	–	–
N/C(=N\OC(=O)COc1ccc2ccccc2c1Br)c1ccccn1	–	–	–	–	·	139
CC(=O)Cn1cnc2sc(-c3ccccc3)cc2c1=O	–	–	–	–	3.7	145
SMILES	APP 5'UTR act	STAT3 inh	STAT1 blocker	STAT3 activator	NF-kB expr up	STAT1 activator
Cc1cc(NC(=O)c2ccc([N+](=O)[O-])o2)ccc1NC(=O)c1ccco1	–	–	–	–	5.09	–
S=C(Nc1cccc2ccccc12)NC1CCCCC1	–	–	–	–	–	–
O=C(Nc1ccc(Cl)cc1)N1CCC(c2ccccc2)C1 (configuration not stated)	168.8	–	–	–	6.2	146.4
c1ccn2cc(CSC3=NCCS3)nc2c1	–	–	–	–	–	129.7
O=C(/C=C/Nc1ccc(F)cc1F)c1ccco1	151.9	83.7	77.1	–	4.89	–
CCOC(=O)CSc1nc(-c2ccccc2)ns1	–	–	–	–	–	–
CN(C1CCCCC1)S(=O)(=O)c1cccc(C(=O)OCC(=O)NC2CCCc3ccccc32)c1 (configuration not stated)	–	–	–	–	–	–
CC(=O)N(CN1C(=O)c2ccccc2C1=O)c1cccc(C)c1	–	–	–	–	–	–
O=C(N/N=C1\C2CN3CCN(C2)CC1(c1ccccc1)C3)c1ccc(F)cc1	–	–	–	–	–	–
Cc1ccc(NC(=O)CSc2nnc(CNC(=O)c3cccs3)o2)c(C)c1	–	–	–	–	–	–
Cc1ccc(NC(=O)C(=O)NCC2CCCO2)cc1 (configuration not stated)	–	–	–	–	–	136.8
